# From PubChem
# Rce1 inh = yeast Rce1p protease inhibitors, primary screen, biochemical, fluorescence, cell-free homogeneous. CAAX prenyl protease 2 (Saccharomyces cerevisiae (strain ATCC 204508 / S288c)), Q03530. yeast membranes, quenched prenylated peptide cleavage fluorescence. calls only. actives 0.27% (n = 290,000). AID 2563, 2010;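 active = fall in fluorescence gain of 50% or more versus controls, with final raw signal at or below 3038400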;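 note: plate controls were neutral control wells for no effect and wells lacking membranes for full effect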
# Target sequence (Q03530 whole entry, looked up): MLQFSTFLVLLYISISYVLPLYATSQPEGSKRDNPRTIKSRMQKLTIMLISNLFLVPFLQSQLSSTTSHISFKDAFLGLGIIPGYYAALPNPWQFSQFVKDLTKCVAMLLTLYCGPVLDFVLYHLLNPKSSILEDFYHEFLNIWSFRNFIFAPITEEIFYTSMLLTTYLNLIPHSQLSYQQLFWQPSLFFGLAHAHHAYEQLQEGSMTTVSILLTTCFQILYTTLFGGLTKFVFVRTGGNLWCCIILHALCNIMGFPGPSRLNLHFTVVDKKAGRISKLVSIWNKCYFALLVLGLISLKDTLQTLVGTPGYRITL
# TAAR1 antagonist = human TAAR1 antagonists, primary screen, Fluo-8 calcium fluorescence, CHO RD-HGA16 cells | Trace amine-associated receptor 1 (Homo sapiens), Q96RJ0 | antagonist | inhibition, % at 3 µM | actives 1.5% (n = 360,000);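 active = inhibition above a per-plate cutoff, the mean inhibition of test compounds on that plate plus 3 SD, cut at about 49% in these data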;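 note: 0% = DMSO plus EC80 beta-PEA response and 100% = DMSO alone without agonist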
# Target sequence (Q96RJ0 whole entry, looked up): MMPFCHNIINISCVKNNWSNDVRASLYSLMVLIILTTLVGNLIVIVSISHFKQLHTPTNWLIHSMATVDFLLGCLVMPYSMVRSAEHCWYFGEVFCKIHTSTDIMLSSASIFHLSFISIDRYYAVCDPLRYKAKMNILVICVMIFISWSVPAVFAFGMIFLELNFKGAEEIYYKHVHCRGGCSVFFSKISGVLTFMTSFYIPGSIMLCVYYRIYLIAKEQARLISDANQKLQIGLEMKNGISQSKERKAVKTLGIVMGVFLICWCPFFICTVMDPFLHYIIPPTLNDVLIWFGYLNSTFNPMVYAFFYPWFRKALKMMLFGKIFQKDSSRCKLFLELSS
#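 Test system – hTAAR1-expressing CHO RD-HGA16 cells, Gα16-coupled · Reagent – β-PEA at EC80 concentration, post-compound challenge · Compound dosing – 3 µM, single point · Timing – 140 s kinetic read after compound, 140 s after agonist · Detection – Fluo-8 intracellular calcium dye fluorescence, real-time kinetic reads · Control set – DMSO and EC80 PEA controls · Repeats – n of 1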
# VLA-4 inh = inhibition in human VLA-4 binding assay, primary screen, VLA-4 allosteric modulator project, MLPCN library, flow cytometry, VLA-4 expressing cells. inhibition, % (about 7 µM as worked out from the volumes in the protocol). Integrin alpha-4 (Homo sapiens), P13612. ligand binding flow cytometry. actives 0.2% (n = 330,000); in the data active = inhibition above about 50%
# TAAR1 agonist = human TAAR1 agonists, primary screen, Fluo-8 calcium fluorescence, CHO RD-HGA16 cells. vehicle wells 0%, saturating PEA agonist 100%. Trace amine-associated receptor 1 (Homo sapiens), Q96RJ0. AID 624467, 2012. actives 0.99% (n = 360,000). activation, % at 3 µM;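 active = activation above the mean activation of all test compounds in the run plus 3 SD, cut at about 38% in these data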
#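 Assay system: CHO-derived RD-HGA16 cells with stable Gα16 and human TAAR1; timing: 17-24 h seeding, 75 min 37 °C dye, 30 min RT; read-out: % activation from peak over basal fluorescence ratio, DMSO-to-PEA scaled; measured by: kinetic Fluo-8 calcium fluorescence; benchmarks: low control DMSO, high control PEA (EC100); doses: 3 µM single concentration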
# Platelet DG rel = inhibitors of platelet dense granule secretion, primary screen, cell-based, MLPCN, human platelets; human platelet-rich plasma, SFLLRN dense granule ATP release, luminescence; inhibition, %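 (compounds screened at 7.5 µM in platelet-rich plasma)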; actives 0.22% (n = 300,000);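 active = mean replicate score, as percent of positive control, at or above 50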
# TAAR1 nonsel count = nonselective antagonists in TAAR1 counter-screen cells, counter-screen for hTAAR1 antagonist project, cell-based, fluorescence, calcium; shares compounds with TAAR1 antagonist; counterscreen cell line, antagonist mode; inhibition, % at 3 µM; actives 77% (n = 2,400); AID 651780, 2012; in the data active = inhibition above about 22%;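 note: CHO-Ga16 host cells stimulated with ATP at an EC80 level; 0% = agonist EC80 plus vehicle and 100% = vehicle without agonist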
# TAAR1 ant conf = human TAAR1 antagonists, retest of hits, confirmation, cell-based, fluorescence; inhibition, % at 3 µM; actives 40% (n = 2,400); TAAR1-expressing cells, fluorescence antagonist read-out; shares compounds with TAAR1 antagonist; AID 651785, 2012; in the data active = inhibition above about 49%;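 note: CHO-Ga16 host cells challenged with agonist PEA near its EC80; 0% = agonist at EC80 plus vehicle and 100% = vehicle with no agonist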
# Ga16 ag counter = calcium activation in Ga16-expressing cells, counter-screen for TAAR1 antagonist project, cell-based, fluorescence. shares compounds with TAAR1 antagonist. agonist counterscreen. actives 18% (n = 2,400). activation, % at 3 µM; in the data active = activation above about 12%;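 note: 0% = vehicle wells and 100% = saturating stimulus response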
# TAAR1 ag counter = TAAR1 activation by candidate antagonists – cell-based, fluorescence, counter-screen for TAAR1 antagonist project; shares compounds with TAAR1 antagonist; hTAAR1 cell line, agonist mode; activation, % at 3 µM; actives 2% (n = 2,400); AID 651955, 2012; in the data active = activation above about 37%;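 note: CHO cells stably expressing TAAR1 with calcium dye readout; 0% = DMSO vehicle and 100% = full agonist response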
# Active calls of the source: *; i = inactive; . = no result given. An excerpt weighted towards active compounds, which were near 2.6% of everything screened.
SMILES,Rce1 inh,TAAR1 antagonist,VLA-4 inh,TAAR1 agonist,Platelet DG rel,TAAR1 nonsel count,TAAR1 ant conf,Ga16 ag counter,TAAR1 ag counter
CC(C)(C)OC(=O)C[C@H]1C/C=C\C[C@@H](CC(=O)NCCO)C(=O)NC[C@@H](c2ccccc2)OC1=O,.,9,2,-1,.,.,.,.,.
CCN1CCN(C(=O)c2cc3c(s2)-c2ccccc2S(=O)(=O)C3)CC1,i,-9,-2,2,-1,.,.,.,.
COc1ccc(CCn2c(C)nc3ccccc3c2=O)cc1OC,i,25,10,11,1,.,.,.,.
O=C(COCc1ccccc1)N[C@@H]1c2ccccc2CC[C@H]1OCc1ccccc1,.,14,.,2,.,.,.,.,.
COC(=O)c1cc2c(c3c4cc(OC)ccc4n(S(=O)(=O)c4ccc(F)cc4)c13)C(=O)N(C)C2,.,-8,.,-3,.,.,.,.,.
CCCCN(CC)CCNC(=O)c1cc2c(=O)n(C)c3ccccc3c2s1,i,-19,3,0,4,.,.,.,.
COC(=O)c1[nH]c2ccccc2c1NC(=O)CN1CCN(c2cccc(Cl)c2)CC1,i,62*,2,13,3,30*,47,9,3
COc1ccc([C@H]2CC(=O)C=C(c3cccc(Br)c3)C2)cc1OC,.,64*,7,3,.,19,45,2,1
O=C(Nc1cccc(C(F)(F)F)c1)c1ccc(-c2ccc(F)c(F)c2)c2ccoc12,.,-11,.,0,.,.,.,.,.
C=CC[C@@H](CC(=O)OC(C)(C)C)C(=O)OC[C@H]1CCCN1C(=O)[C@@H](CC=C)CC(=O)N[C@H](CO)Cc1ccccc1,.,61*,-3,17,.,36*,43,8,7
COC(=O)c1cc2c(c3c4cc(OC)ccc4n(C(=O)c4ccccc4)c13)C(=O)N(Cc1ccco1)C2,.,65*,.,15,.,29*,50*,7,6
COC(=O)C1=C(C)N(Cc2ccc(F)cc2)C(=S)NC1c1cccc(OC)c1 (stereo not drawn),.,57*,.,-1,.,24*,41,2,3
COc1cccc(-c2csc(N3CCN(C(=S)NCC(C)C)CC3)n2)c1,.,65*,-14,6,6,42*,44,5,0
COc1ccc(NC(=O)c2ccc(-c3ccccc3)cc2)cc1S(=O)(=O)N1CCOCC1,i,87*,-3,16,-4,47*,61*,14*,9
Cc1ccc(N2C(=O)c3ccccc3C2Nc2ccccc2F)nc1 (stereo not drawn),i,-34,25,-1,-1,.,.,.,.
COc1ccc(CCn2c(C)cc(C(=O)CCl)c2C)cc1OC,i,8,-1,2,1,.,.,.,.
O=C1NC[C@H](CCCCN2C[C@H](Cc3ccccc3)N(CCC3CCCCC3)C(=O)C2=O)N(Cc2ccccc2)C1=O,.,-15,.,5,.,.,.,.,.
COc1cc(-c2cc(C(=O)Nc3cccc(S(=O)(=O)N(C)C)c3)c3ccccc3n2)cc(OC)c1OC,i,54*,-19,16,-5,34*,49*,9,10
COc1cccc(C(=O)NCC(c2cccs2)N2CCOCC2)c1 (stereo not drawn),.,100*,9,-3,.,13,-2,1,5
CC(C)(C)OC(=O)NCCCC[C@@H](C(=O)NCCCCCCCCCCC(=O)N1CCN(C(=O)OC(C)(C)C)CC1)n1cc(CCO)nn1,i,38,-9,14,-1,.,.,.,.
COc1ccc2[nH]c(=O)c(CN(c3ccccc3)S(=O)(=O)c3ccccc3)cc2c1,i,52*,-7,9,-9,26*,52*,7,16
CC(=O)c1cccc(NC(=O)c2ccc(N(Cc3ccccc3C)S(C)(=O)=O)cc2)c1,i,57*,24,20,-9,37*,50*,12*,11
COc1ccc(Cl)cc1C(=O)OCC(=O)Nc1sccc1C(N)=O,.,57*,4,24,.,26*,50*,11,14
O=C(NCc1ccccc1)C(=O)NCC1OCCCN1S(=O)(=O)c1cccs1 (stereo not drawn),i,-24,-10,6,-11,.,.,.,.
O=C(NCc1cccs1)C1CCC(CNS(=O)(=O)c2ccc(Br)s2)CC1 (stereo not drawn),i,57*,4,26,3,17,53*,7,39*
SMILES,Rce1 inh,TAAR1 antagonist,VLA-4 inh,TAAR1 agonist,Platelet DG rel,TAAR1 nonsel count,TAAR1 ant conf,Ga16 ag counter,TAAR1 ag counter
COC(=O)c1[nH]c2ccccc2c1NC(=O)CN1CCCCCC1,i,18,12,5,.,.,.,.,.
CCN(CC)C(=O)c1[nH]cnc1C(=O)Nc1ccccc1F,.,-4,.,2,.,.,.,.,.
CN1C[C@H]2CON(C)[C@H]2C[C@H]1c1cccc(-c2ccccc2)c1,.,-7,.,2,.,.,.,.,.
CC1(C)c2[nH]c3ccccc3c2C[C@H]2C(=O)N(Cc3ccccc3F)C(=O)N21,i,14,.,13,-4,.,.,.,.
Cc1cc(Cl)ccc1OCC(=O)NNC(=O)C1CCN(c2ncnc3sc(C)c(C)c23)CC1,.,78*,6,19,.,39*,52*,14*,21
OC1(c2cccc(C(F)(F)F)c2)CCN(c2ccc(-c3ccccc3)nn2)CC1,.,75*,19,10,.,19,39,4,-1
Cc1ccccc1CNC(=O)c1[nH]c(C(F)(F)F)nc1-c1ccccc1,.,-1,.,2,.,.,.,.,.
Fc1ccc(Nc2nc(NCc3ccccc3)nc3ccsc23)cc1,.,20,.,11,.,.,.,.,.
